# In ChEMBL document CHEMBL1154842, “Synthesis, radiolabeling, and biological evaluation of (R)- and (S)-2-amino-3-[(18)F]fluoro-2-methylpropanoic acid (FAMP) and (R)- and (S)-3-[(18)F]fluoro-2-methyl-2-N-(methylamino)propanoic acid (NMeFAMP) as potential PET radioligands for imaging brain tumors” (J Med Chem, 2010):
# Columns and labels:
# 9L [1] = experiment: Cellular uptake in rat 9L cells assessed as inhibition of uptake at 5 uCi measured […] by gamma counting in presence of system L transport inhibitor BCH relative to control; format: ADME, cell-based; set-up: scale not given: the % may be the effect or the level left
# Method in brief: (§1)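 9L rat gliosarcoma cells, grown in DMEM with 10% FCS, were trypsinised and washed in HBSS. About 5×10^5 cells were incubated with 5 μCi tracer in amino-acid-free HBSS for 30 min at 37 °C, with or without 10 mM final BCH, MeAIB or ACS (3.3 mM each Ala/Cys/Ser). Cells were washed cold, gamma-counted and decay-corrected. Inhibition is percent of control; triplicates, one-way ANOVA.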
# 9L [2] = experiment: Cellular uptake in rat 9L cells assessed as inhibition of uptake at 5 uCi measured […] by gamma counting in presence of system ASC transport inhibitor ACS relative to control; format: ADME, cell-based; set-up: scale not given: the % may be the effect or the level left; method in brief: as §1
# 9L [3] = experiment: Cellular uptake in rat 9L cells at 5 uCi measured […] by gamma counting in presence of system A transport inhibitor MeAIB; format: ADME, cell-based
# Method in brief: (§2)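 9L rat gliosarcoma cells (DMEM, 10% FCS, 37 °C, 5% CO2) were trypsinised and washed in HBSS. About 5×10^5 cells took up 5 μCi tracer for 30 min in 0.1 mL amino acid-free HBSS, with inhibitor at 10 mM final (ACS: 3.3 mM each of alanine, cysteine, serine). Cells were spun and rinsed twice with ice-cold HBSS, then gamma counted with decay correction. Triplicates; uptake is % ID per 5×10^5 cells.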
# 9L [4] = experiment: Cellular uptake in rat 9L cells at 5 uCi measured […] by gamma counting; format: ADME, cell-based
# Method in brief: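 9L rat gliosarcoma cells, grown in DMEM with 10% FCS, were trypsinised and washed in HBSS. About 5×10^5 cells were exposed to 5 μCi tracer in amino-acid-free HBSS for 30 min at 37 °C, 5% CO2, then centrifuged and rinsed twice with ice-cold HBSS. Cells were gamma-counted and decay-corrected, with uptake reported as % of initial dose per 5×10^5 cells ± SD, n=3.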
# 9L [5] = experiment: Cellular uptake in rat 9L cells assessed as inhibition of uptake at 5 uCi measured […] by gamma counting in presence of system A transport inhibitor MeAIB relative to control; format: ADME, cell-based; set-up: scale not given: the % may be the effect or the level left; method in brief: as §1
# 9L [6] = experiment: Cellular uptake in rat 9L cells at 5 uCi measured […] by gamma counting in presence of system L transport inhibitor BCH; format: ADME, cell-based; method in brief: as §2
# 9L [7] = experiment: Cellular uptake in rat 9L cells at 5 uCi measured per 0.5 million cells by gamma counting in presence of system ASC transport inhibitor ACS
# Spleen [8] = experiment: Biodistribution in spleen of Fischer 344 rat bearing rat 9L cells at 20 uCi, iv after 60 mins; format: ADME, organism-based; settings: in vivo, 1 h
# Method in brief: (§3)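 Male Fischer 344 rats (200–250 g) carrying intracranial 9L gliosarcoma (5×10^4 cells implanted stereotactically, 10–12 days growth), under ketamine:xylazine anaesthesia. About 20 μCi tracer in 0.5 mL sterile saline given via tail-vein catheter. Groups of 4–5 were killed by intracardiac KCl at 15 (NMeFAMP only), 30, 60 or 120 min. Tissues were weighed and gamma-counted, decay-corrected, and reported as %ID/g, mean ± SD.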
# [9] = rat, in vivo, iv, 1 h
# Blood [10] = experiment: Biodistribution in blood of Fischer 344 rat bearing rat 9L cells at 20 uCi, iv after 30 mins; format: ADME, organism-based; settings: in vivo, 0.5 h; method in brief: as §3
# Pancreas [11] = experiment: Biodistribution in pancreas of Fischer 344 rat bearing rat 9L cells at 20 uCi, iv after 60 mins; format: ADME, organism-based; settings: in vivo, 1 h; method in brief: as §3
# Lung [12] = experiment: Biodistribution in lung of Fischer 344 rat bearing rat 9L cells at 20 uCi, iv after 120 mins; format: ADME, organism-based; settings: in vivo, 2 h; method in brief: as §3
# [13] = Biodistribution in testis of Fischer 344 rat bearing rat 9L cells at 20 uCi, iv after 30 mins; format: ADME, organism-based; settings: in vivo, 0.5 h; method in brief: as §3
# Muscle tissue [14] = experiment: Biodistribution in muscle of Fischer 344 rat bearing rat 9L cells at 20 uCi, iv after 120 mins; format: ADME, organism-based; settings: in vivo, 2 h; method in brief: as §3
# Bone [15] = experiment: Biodistribution in bone of Fischer 344 rat bearing rat 9L cells at 20 uCi, iv after 120 mins; format: ADME, organism-based, Bone element; settings: in vivo, 2 h; method in brief: as §3
# Pancreas [16] = experiment: Biodistribution in pancreas of Fischer 344 rat bearing rat 9L cells at 20 uCi, iv after 120 mins; format: ADME, organism-based; settings: in vivo, 2 h; method in brief: as §3
# Kidney [17] = experiment: Biodistribution in kidney of Fischer 344 rat bearing rat 9L cells at 20 uCi, iv after 30 mins; format: ADME, organism-based; settings: in vivo, 0.5 h; method in brief: as §3
# [18] = Biodistribution in testis of Fischer 344 rat bearing rat 9L cells at 20 uCi, iv after 60 mins; format: ADME, organism-based; settings: in vivo, 1 h; method in brief: as §3
# Muscle tissue [19] = experiment: Biodistribution in muscle of Fischer 344 rat bearing rat 9L cells at 20 uCi, iv after 30 mins; format: ADME, organism-based; settings: in vivo, 0.5 h; method in brief: as §3
# Bone [20] = experiment: Biodistribution in bone of Fischer 344 rat bearing rat 9L cells at 20 uCi, iv after 30 mins; format: ADME, organism-based, Bone element; settings: in vivo, 0.5 h; method in brief: as §3
# [21] = Biodistribution in tumor of Fischer 344 rat bearing rat 9L cells at 20 uCi, iv after 30 mins; format: ADME, organism-based, Neoplasm; settings: in vivo, 0.5 h; method in brief: as §3
# Blood [22] = experiment: Biodistribution in blood of Fischer 344 rat bearing rat 9L cells at 20 uCi, iv after 60 mins; format: ADME, organism-based; settings: in vivo, 1 h; method in brief: as §3
# Heart [23] = experiment: Biodistribution in heart of Fischer 344 rat bearing rat 9L cells at 20 uCi, iv after 60 mins; format: ADME, organism-based; settings: in vivo, 1 h; method in brief: as §3
# [24] = Biodistribution in tumor of Fischer 344 rat bearing rat 9L cells at 20 uCi, iv after 30 mins; settings: in vivo, 0.5 h
# Lung [25] = experiment: Biodistribution in lung of Fischer 344 rat bearing rat 9L cells at 20 uCi, iv after 30 mins; format: ADME, organism-based; settings: in vivo, 0.5 h; method in brief: as §3
# Heart [26] = experiment: Biodistribution in heart of Fischer 344 rat bearing rat 9L cells at 20 uCi, iv after 30 mins; format: ADME, organism-based; settings: in vivo, 0.5 h; method in brief: as §3
# [27] = Biodistribution in testis of Fischer 344 rat bearing rat 9L cells at 20 uCi, iv after 120 mins; format: ADME, organism-based; settings: in vivo, 2 h; method in brief: as §3
# Brain = experiment: Biodistribution in brain of Fischer 344 rat bearing rat 9L cells at 20 uCi, iv after 30 mins; settings: in vivo, 0.5 h
# [28] = rat, in vivo, iv, 1 h; remark: listed apart in the source
# Kidney [29] = experiment: Biodistribution in kidney of Fischer 344 rat bearing rat 9L cells at 20 uCi, iv after 60 mins; format: ADME, organism-based; settings: in vivo, 1 h; method in brief: as §3
# Bone [30] = experiment: Biodistribution in bone of Fischer 344 rat bearing rat 9L cells at 20 uCi, iv after 60 mins; format: ADME, organism-based, Bone element; settings: in vivo, 1 h; method in brief: as §3
# Spleen [31] = experiment: Biodistribution in spleen of Fischer 344 rat bearing rat 9L cells at 20 uCi, iv after 30 mins; format: ADME, organism-based; settings: in vivo, 0.5 h; method in brief: as §3
# Pancreas [32] = experiment: Biodistribution in pancreas of Fischer 344 rat bearing rat 9L cells at 20 uCi, iv after 30 mins; format: ADME, organism-based; settings: in vivo, 0.5 h; method in brief: as §3
# [33] = Ratio of drug level from tumor to brain of Fischer 344 rat bearing rat 9L cells at 20 uCi, iv after 120 mins; format: ADME, organism-based; settings: in vivo, 2 h
# Muscle tissue [34] = experiment: Biodistribution in muscle of Fischer 344 rat bearing rat 9L cells at 20 uCi, iv after 60 mins; format: ADME, organism-based; settings: in vivo, 1 h; method in brief: as §3
# Spleen [35] = experiment: Biodistribution in spleen of Fischer 344 rat bearing rat 9L cells at 20 uCi, iv after 120 mins; format: ADME, organism-based; settings: in vivo, 2 h; method in brief: as §3
# [36] = Ratio of drug level from tumor to brain of Fischer 344 rat bearing rat 9L cells at 20 uCi, iv after 60 mins; settings: in vivo, 1 h
# Lung [37] = experiment: Biodistribution in lung of Fischer 344 rat bearing rat 9L cells at 20 uCi, iv after 60 mins; format: ADME, organism-based; settings: in vivo, 1 h; method in brief: as §3
# Heart [38] = experiment: Biodistribution in heart of Fischer 344 rat bearing rat 9L cells at 20 uCi, iv after 120 mins; format: ADME, organism-based; settings: in vivo, 2 h; method in brief: as §3
# Liver [39] = experiment: Biodistribution in liver of Fischer 344 rat bearing rat 9L cells at 20 uCi, iv after 120 mins; format: ADME, organism-based; settings: in vivo, 2 h; method in brief: as §3
# Blood [40] = experiment: Biodistribution in blood of Fischer 344 rat bearing rat 9L cells at 20 uCi, iv after 120 mins; format: ADME, organism-based; settings: in vivo, 2 h; method in brief: as §3
# Liver [41] = experiment: Biodistribution in liver of Fischer 344 rat bearing rat 9L cells at 20 uCi, iv after 60 mins; format: ADME, organism-based; settings: in vivo, 1 h; method in brief: as §3
# Kidney [42] = experiment: Biodistribution in kidney of Fischer 344 rat bearing rat 9L cells at 20 uCi, iv after 120 mins; format: ADME, organism-based; settings: in vivo, 2 h; method in brief: as §3
# Liver [43] = experiment: Biodistribution in liver of Fischer 344 rat bearing rat 9L cells at 20 uCi, iv after 30 mins; format: ADME, organism-based; settings: in vivo, 0.5 h; method in brief: as §3
smiles,measurement,setting,value
C[C@](N)(CF)C(=O)O.Cl,Activity,9L [1],67%
same,Activity,9L [2],87%
same,Drug uptake,9L [3],5.51 %ID
same,Drug uptake,9L [4],13.06 %ID
same,Activity,9L [5],58%
same,Drug uptake,9L [6],4.27 %ID
same,Drug uptake,9L [7],1.7 %ID
C[C@@](N)(C[18F])C(=O)O.Cl,Drug uptake,Spleen [8],0.62 % ID/g
same,Drug uptake,[9],1.82 % ID/g
same,Drug uptake,Blood [10],0.58 % ID/g
same,Drug uptake,Pancreas [11],3.91 % ID/g
same,Drug uptake,Lung [12],0.36 % ID/g
same,Drug uptake,[13],0.19 % ID/g
same,Drug uptake,Muscle tissue [14],0.36 % ID/g
same,Drug uptake,Bone [15],0.31 % ID/g
same,Drug uptake,Pancreas [16],2.79 % ID/g
same,Drug uptake,Kidney [17],8.71 % ID/g
same,Drug uptake,[18],0.16 % ID/g
same,Drug uptake,Muscle tissue [19],0.47 % ID/g
same,Drug uptake,Bone [20],0.3 % ID/g
same,Ratio,[21],21.1
same,Drug uptake,Blood [22],0.4 % ID/g
same,Drug uptake,Heart [23],0.41 % ID/g
same,Drug uptake,[24],1.38 % ID/g
same,Drug uptake,Lung [25],0.67 % ID/g
same,Drug uptake,Heart [26],0.43 % ID/g
same,Drug uptake,[27],0.17 % ID/g
same,Drug uptake,Brain,0.07 % ID/g
same,Drug uptake,[28],0.06 % ID/g
same,Drug uptake,Kidney [29],7.62 % ID/g
same,Drug uptake,Bone [30],0.3 % ID/g
same,Drug uptake,Spleen [31],0.73 % ID/g
same,Drug uptake,Pancreas [32],3.75 % ID/g
same,Ratio,[33],27.7
same,Drug uptake,Muscle tissue [34],0.37 % ID/g
same,Drug uptake,Spleen [35],0.51 % ID/g
same,Ratio,[36],30.9
same,Drug uptake,Lung [37],0.47 % ID/g
same,Drug uptake,Heart [38],0.34 % ID/g
same,Drug uptake,Liver [39],0.42 % ID/g
same,Drug uptake,Blood [40],0.32 % ID/g
same,Drug uptake,Liver [41],0.54 % ID/g
same,Drug uptake,Kidney [42],6.88 % ID/g
same,Drug uptake,Liver [43],0.61 % ID/g
C[C@@](N)(CF)C(=O)O.Cl,Activity,9L [1],75%
same,Activity,9L [2],72%
same,Drug uptake,9L [3],3.29 %ID
same,Drug uptake,9L [4],4.77 %ID
same,Activity,9L [5],31%
same,Drug uptake,9L [6],1.21 %ID
same,Drug uptake,9L [7],1.33 %ID
CN[C@@](C)(CF)C(=O)O.Cl,Activity,9L [1],54%
same,Activity,9L [2],89%
same,Drug uptake,9L [3],0.6 %ID
same,Drug uptake,9L [4],7.08 %ID
same,Activity,9L [5],92%
same,Drug uptake,9L [6],3.26 %ID
same,Drug uptake,9L [7],0.75 %ID
